Data from paper PMC11109934 (RSC Medicinal Chemistry, 2024).

Columns and labels:
BxPC3 cells = test: xCELLigence real time monitoring of cell proliferation, BxPC3; type: cell-based, human
[1] = tested on: primary cultured mouse astrocytes; test: xCELLigence real time monitoring of cell proliferation, primary mouse astrocytes; type: cell-based; conditions: for reduction of cell index: primary cultured mouse astrocytes, after 72 hours
GL261-Luc cells = test: xCELLigence real time monitoring of cell proliferation, GL261-Luc; type: cell-based, mouse; conditions: for reduction of cell index: 72 hours
[2] = tested on: caspase 3/7 activation in BxPC3 cells; test: Caspase 3/7 assay, BxPC3; type: cell-based, human; conditions: 72 hours; for increase in caspase 3/7 activation (apoptosis): 256 μM
In short: (§1)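 BxPC3 (5 × 10^3/well) or GL261-Luc (3 × 10^3/well) cells in DMEM, 10% FBS, 1% pen-strep-glutamine. After 24 h, exposed to test compound for 72 h in medium with 0.1% DMSO final. CellEvent caspase-3/7 green reagent added for 1 h at 37 °C. Whole-well fluorescence imaged (Ex 488/Em 520). Cells then fixed (3.7% PFA), permeabilised (0.3% Triton X-100), BSA-blocked and stained with CellTag 700 (Ex 685/Em 720). Caspase signal normalised to cell number, then expressed as fold over control. At least 3 independent experiments, at least 4 replicates each.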

[3] = tested on: caspase 3/7 activation in GL261-Luc cells; test: Caspase 3/7 assay, GL261-Luc; type: cell-based, mouse; conditions: 72 hours; for increase in caspase 3/7 activation (apoptosis): 256 μM
In short: as §1

[4] = tested on: BxPC3 human pancreatic cancer cells; test: CyQUANT viability assay, BxPC3; type: cell-based; conditions: 72 hours, compared to the control
In short: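 BxPC3 cells (DMEM, 10% FBS, 1% pen-strep-glutamine; passages 10–20) were seeded at 5 × 10^3/well. After 24 h they were exposed to test compound for 72 h, with 0.1% DMSO final. Medium was removed, then CyQUANT Direct nucleic acid stain plus background suppressor in HBSS was added for 1 h at 37 °C. Whole-well fluorescence was laser-scanned (Ex 488/Em 520, 100 μm pixels) and normalised to control (100% viability). At least 3 independent experiments, at least 4 replicates each.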

[5] = BxPC3 cells, 128 μM, after 72 hours, compared to the control
[6] = 128 μM, normalised to cell number (CellTag 700)

Compound	reduction of cell index (GL261-Luc cells; 256 μM)	reduction of cell index (BxPC3 cells; BxPC3 cells, 256 μM, 72 hours)	reduction of cell index ([1]; 256 μM)	increase in caspase 3/7 activation (apoptosis) [2]	increase in caspase 3/7 activation (apoptosis) [3]	reduction of viability (CyQUANT) ([4]; 256 μM)	reduction of cell index (GL261-Luc cells; 128 μM)	reduction of cell index (BxPC3 cells; [5])	reduction of cell index ([1]; 128 μM)	reduction of viability (CyQUANT) ([4]; 128 μM)	also measured
Oc1ccc2ccccc2c1 [2-naphthol]	–	–	–	–	–	–	–	–	–	–	activity in real-time xCELLigence experiments (BxPC3 cells; 16 μM): notable activity; time until cell index declined (BxPC3 cells; BxPC3 cells, 128 μM): 8 h; ED50 (cell index) (BxPC3 cells; BxPC3 cells, 72-hour exposure time, xCELLigence): 21 µM; fold greater cytotoxicity than 1-naphthol (BxPC3 cells; BxPC3 cells, real time xCELLigence monitoring): 4 fold; time until cell index declined ([1]; primary cultured astrocytes, 128 μM): ≤ 4 h
Oc1cccc2ccccc12 [1-naphthol, 1-Naphthol]	–	–	–	–	–	–	–	–	–	–	time until cytotoxicity began (GL261-Luc cells; 128 μM): 28 h
C[C@H](N)C(=O)OCc1ccccc1 [L-alanine benzyl ester]	no significant effect	no significant effect	11–17%	no significant increase	no significant increase	no significant effect	–	–	–	–	–
OCc1ccccc1O [salicyl alcohol]	–	–	–	–	–	–	no significant effect	no significant effect	11–17%	no significant effect	increase in caspase 3/7 activation [2, 6]: no effect; increase in caspase 3/7 activation [3, 6]: no effect
CC(C)OC(=O)[C@H](C)N [L-alanine isopropyl ester]	no significant effect	no significant effect	11–17%	no significant increase	no significant increase	no significant effect	–	–	–	–	–
Oc1ccccc1 [phenol]	–	–	–	–	–	–	no significant effect	no significant effect	11–17%	no significant effect	–
